Bounds are passed on as bounds.

System in one assay: not listed separately
Nature of the assay: Inhibition of SARS CoV2 C-terminal His6-tagged 3CL protease expressed in Escherichia coli BL21 DE3 using Thr-Ser-Ala-Val-Leu-Gln-pNA as substrate preincubated for 30 mins followed by substrate addition and measured for 20 mins by colorimetric method. Set-up: species or system Severe acute respiratory syndrome coronavirus 2.
Settings: not given
Usually IC50 stands for the concentration needed to halve the response being measured. Higher therefore signals lower potency. In turn, `NC(=O)c1ccc2c(c1)C(=O)C(=O)N2Cc1ccc2cc(-c3ccccc3)ccc2c1` had an IC50 of 24.9 µM.

Compound `CCCN1C(=O)C(=O)c2cc(C(N)=O)ccc21` registered a half-maximal inhibitory concentration (IC50) of 10.2 µM.

In turn, `NC(=O)Cc1ccc2c(c1)C(=O)C(=O)N2Cc1ccc2ccccc2c1` registered an IC50 of 39.2 µM.

Compound `NC(=O)c1ccc2c(c1)C(=O)C(=O)N2Cc1ccc2ccccc2c1` had an IC50 of 0.045 µM.

In the case of `NC(=O)c1ccc2c(c1)C(=O)C(=O)N2Cc1cc2ccccc2s1`, half-maximal inhibition (IC50) was put at 0.053 µM.

In turn, `NC(=O)c1ccc2c(c1)C(=O)C(=O)N2Cc1ccc2cc(Br)ccc2c1` registered an IC50 of 0.047 µM.

As to `CCCCN1C(=O)C(=O)c2cc(I)ccc21`, the concentration for half-maximal inhibition (IC50) is 41.8 µM.

Regarding `CCCCN1C(=O)C(=O)c2cc(C(N)=O)ccc21`, the IC50 is 17.8 µM.

`O=C(ON1C(=O)CCC1=O)c1ccc2c(c1)C(=O)C(=O)N2Cc1ccccc1`: the IC50 stood at 15.5 µM.

Another assay concerns Severe acute respiratory syndrome coronavirus 2. Nature of the assay: Inhibition of SARS CoV2 C-terminal His6-tagged 3CL protease expressed in Escherichia coli BL21 DE3 at 50 uM using Thr-Ser-Ala-Val-Leu-Gln-pNA as substrate preincubated for 30 mins followed by substrate addition and measured for 20 mins by colorimetric method relative to control. The note with it: time 50.0 min. The gist of the method: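 Recombinant SARS-CoV-2 3CLpro comes from a synthetic full-length gene expressed in E. coli and purified. The enzyme was preincubated with compound for 30 min at room temperature in 40 mM PBS, 100 mM NaCl, 1 mM EDTA, 0.1% Triton, pH 7.3. TSAVLQ-pNA was then added to 200 μM final. A390 was read every 30 s for 20 min. Line 1 is percent inhibition at 50 μM. IC50s were fitted with a Hill1 function.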
As usually defined, the inhibition is how much of the control response was suppressed. Higher therefore signals strong suppression. As for `O=C1C(=O)N(CO)c2ccccc21`, the inhibition was less than 25%.

Compound `CCCN1C(=O)C(=O)c2cc(C(=O)O)ccc21` showed an inhibition of less than 25%.

Turning to `COC(=O)c1ccc2c(c1)C(=O)C(=O)N2CN1CCOCC1`, the inhibition is 32%.

As to `CCCCN1C(=O)C(=O)c2cc(C(=O)O)ccc21`, the inhibition is less than 25%.

Take `O=C(O)c1ccc2c(c1)C(=O)C(=O)N2Cc1ccccc1`: the inhibition is less than 25%.

Take `O=C1C(=O)N(CN2CCOCC2)c2ccc([N+](=O)[O-])cc21`: the inhibition was less than 25%.

In the case of `COC(=O)c1ccc2c(c1)C(=O)C(=O)N2Cc1ccccc1`, the inhibition turned out to be 45%.

For `O=C(O)c1ccc2c(c1)C(=O)C(=O)N2Cc1ccc2ccccc2c1`, the inhibition was 32%.

Regarding `CCCCN1C(=O)C(=O)c2cc(C(=O)OC)ccc21`, the inhibition worked out at 42%.

In turn, `O=C1C(=O)N(CN2CCOCC2)c2ccc(Cl)cc21` showed an inhibition of less than 25%.

`COC(=O)c1ccc2c(c1)C(=O)C(=O)N2C` showed an inhibition of 53%.

For the compound `CN1C(=O)C(=O)c2cc(C(=O)ON3C(=O)CCC3=O)ccc21`, the inhibition is 45%.

`CN1C(=O)C(=O)c2cc(C(=O)O)ccc21` displayed an inhibition of less than 25%.

`O=C1C(=O)N(CN2CCOCC2)c2ccc(F)cc21` came in with an inhibition of less than 25%.

`O=C1C(=O)N(CN2CCOCC2)c2ccccc21`: the inhibition is less than 25%.

`CCCN1C(=O)C(=O)c2cc(I)ccc21` showed an inhibition of 51%.

`O=C1C(=O)N(CN2CCCCC2)c2ccc(F)cc21` gave an inhibition of less than 25%.

Take `CN1C(=O)C(=O)c2cc(I)ccc21`: the inhibition was 25%.

In turn, `CCCCN1C(=O)C(=O)c2cc(C(=O)ON3C(=O)CCC3=O)ccc21` registered an inhibition of 47%.

The compound `CCCN1C(=O)C(=O)c2cc(C(=O)OC)ccc21` had an inhibition of 53%.

For the origin of these results see ChEMBL document CHEMBL4765424 (Eur J Med Chem, 2020).
